Legend:
[1] = The function log (MrI) where M, is the molecular weight of the test compound and I is its activity relative to the reference compound 1, expresses the biological activity in molar terms; assay type: functional
Summary of the method: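 Relative activity I from iv rat PCA 100%-inhibition comparison with M&B 22,948, converted to molar terms as log(Mr·I) using the compound's molecular weight.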

[2] = system: Rattus norvegicus; assay: Antiallergic activity in the rat PCA test following iv administration relative to M&B 22,948, the dose of which was 0.1 mg/kg for 100% inhibition; assay type: functional
[3] = species on record: Rattus norvegicus; assay: Biological activity; assay type: functional
[4] = Association constant at 25 degree C in aqueous media; assay type: ADME
Summary of the method: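 Spectroscopic method in aqueous buffer at 25 °C. Values are thermodynamic pKa's corrected for the ionic strength of the buffer solutions.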

[5] = system: Rattus norvegicus; assay: Inhibitory dose in the rat PCA test following oral administration; assay type: functional; conditions: read-out: ID50 (the source's name)
[6] = system: Rattus norvegicus; assay: Inhibitory dose in the rat PCA test following iv administration; assay type: functional; conditions: read-out: ID50 (the source's name)

Row | Compound | Relative activity [2] | Log [MrI] [3] | further results
1 | Cc1cc(NC(=O)c2nn[nH]n2)c(O)c(C(=O)O)c1 | 0.2 |  | Log MrI [1]: 1.72
2 | CC(=O)c1cc(CC(C)C)cc(C(=O)Nc2nn[nH]n2)c1O | 0.2 | 1.783 | 
3 | CS(=O)(=O)c1ccc(O)c(C(=O)Nc2nn[nH]n2)c1 | 0.04 | 1.053 | 
4 | CC(=O)c1cccc(NC(=O)c2nn[nH]n2)c1O | 20 | 3.694 | 
5 | COc1cc(C(C)(C)C)cc(C(=O)Nc2nn[nH]n2)c1O | 0.1 | 1.464 | 
6 | O=C(Nc1nn[nH]n1)c1cc(C(F)(F)F)ccc1O | 0.02 | 0.737 | 
7 | Cc1cc(NC(=O)c2nn[nH]n2)c(O)c(C(=O)C2CC2)c1 | 5 | 3.157 | 
8 | CCC(=O)c1cc(CC)cc(NC(=O)c2nn[nH]n2)c1O | 5 | 3.16 | 
9 | Cc1cc(NC(=O)c2nn[nH]n2)c(O)c(C(=O)N(C)C)c1 | 1 | 2.463 | 
10 | CC(=O)c1cc([N+](=O)[O-])cc(NC(=O)c2nn[nH]n2)c1O | 5 | 3.164 | 
11 | CC(=O)c1cc(S(C)(=O)=O)cc(NC(=O)c2nn[nH]n2)c1O | 2 | 2.813 | 
12 | COc1cc(C)cc(C(=O)Nc2nn[nH]n2)c1O | 0.5 | 2.095 | 
13 | CC(C)(C)c1ccc(O)c(C(=O)Nc2nn[nH]n2)c1 | 0.01 | 0.417 | 
14 | Cc1cc(NC(=O)c2nn[nH]n2)c(O)c(C(=O)Cc2ccccc2)c1 | 0.1 | 3.528 | 
15 | O=C(Nc1nn[nH]n1)c1ccccc1O | 0.1 | 1.312 | 
16 | CO/N=C(\C)c1cc(C)cc(NC(=O)c2nn[nH]n2)c1O | 10 | 3.463 | 
17 | CCC(=O)c1cc(C)cc(NC(=O)c2nn[nH]n2)c1O | 5 | 3.139 | 
18 | CCOC(=O)c1cc(C)cc(NC(=O)c2nn[nH]n2)c1O | 10 |  | Log MrI [1]: 3.46
19 | Cc1cc(NC(=O)c2nn[nH]n2)c(O)c(-c2nn[nH]n2)c1 | 1 | 2.455 | 
20 | CCc1cc(NC(=O)c2nn[nH]n2)c(O)c(C(C)=O)c1 | 20 | 3.74 | 
21 | CCCc1cc(NC(=O)c2nn[nH]n2)c(O)c(C(C)=O)c1 | 10 | 3.461 | 
22 | CC(=O)c1cc(C(C)(C)C)cc(NC(=O)c2nn[nH]n2)c1O | 0.5 | 2.17 | 
23 | COc1cc(C)cc(NC(=O)c2nn[nH]n2)c1O | 2.5 | 2.794 | 
24 | O=C(Nc1nn[nH]n1)c1cc(Br)ccc1O | 0.02 | 0.756 | 
25 | O=C(Nc1ccccc1O)c1nn[nH]n1 | 1 | 2.31 | 
26 | COc1cc(OC)c(O)c(C(=O)Nc2nn[nH]n2)c1 | 0.5 | 2.122 | 
27 | Cc1cc(NC(=O)c2nn[nH]n2)c(O)c(C(N)=O)c1 | 5 | 3.118 | 

Row | Compound | Relative activity [2] | Log [MrI] [3] | further results
28 | O=C(Nc1nn[nH]n1)c1cc([N+](=O)[O-])ccc1O | 0.5 |  | Log MrI [1]: 2.1
29 | CC(=O)c1cc(Br)cc(C(=O)Nc2nn[nH]n2)c1O | 0.05 | 1.212 | 
30 | Cc1cc(NC(=O)c2nn[nH]n2)c(O)c(C(=O)C(F)(F)F)c1 | 0.2 | 1.8 | 
31 | COc1cc([N+](=O)[O-])cc(C(=O)Nc2nn[nH]n2)c1O | 1 | 2.447 | 
32 | COc1cc(Br)cc(C(=O)Nc2nn[nH]n2)c1O | 0.2 | 1.798 | 
33 | O=C(Nc1nn[nH]n1)c1cc(Cl)ccc1O | 0.1 | 1.38 | 
34 | CC(=O)c1cc(Cl)cc(C(=O)Nc2nn[nH]n2)c1O | 0.05 | 1.149 | 
35 | CC(=O)c1cc([N+](=O)[O-])cc(C(=O)Nc2nn[nH]n2)c1O | 1 | 2.465 | 
36 | CC(=O)c1ccc(O)c(C(=O)Nc2nn[nH]n2)c1 | 0.02 | 0.694 | 
37 | COC(=O)c1cc(C)cc(NC(=O)c2nn[nH]n2)c1O | 2 |  | Log MrI [1]: 2.74
38 | CCc1cc(OC)c(O)c(C(=O)Nc2nn[nH]n2)c1 | 1 | 2.42 | 
39 | Cc1cc(NC(=O)c2nn[nH]n2)c(O)c(C(=O)C(C)C)c1 | 5 | 3.16 | 
40 | CCc1cc(C(C)=O)c(O)c(C(=O)Nc2nn[nH]n2)c1 | 1 | 2.439 | 
41 | N#Cc1ccc(O)c(C(=O)Nc2nn[nH]n2)c1 | 0.5 | 2.061 | 
42 | CC(=O)c1cc(F)cc(C(=O)Nc2nnn[nH]2)c1O | 0.5 | 2.123 | pKa ([4]; aqueous media, read-out: pKa): 4.2; pKa ([4]; buffer): 7.1
43 | CC(=O)c1cccc(C(=O)Nc2nn[nH]n2)c1O | 1 | 2.393 | 
44 | COc1cc(Br)cc(NC(=O)c2nn[nH]n2)c1O | 2 | 2.798 | 
45 | COc1cccc(NC(=O)c2nn[nH]n2)c1O | 5 | 3.07 | 
46 | CC(=O)c1cc(Br)cc(NC(=O)c2nn[nH]n2)c1O | 2 | 2.814 | 
47 | COc1cccc(C(=O)Nc2nn[nH]n2)c1O | 1 | 2.371 | 
48 | O=C(Nc1nn[nH]n1)c1cc(-c2ccccc2)ccc1O | 0.01 | 0.449 | 
49 | CC(=O)c1cc(Cl)cc(NC(=O)c2nn[nH]n2)c1O | 7 | 3.295 | 
50 | COc1ccc(O)c(C(=O)Nc2nn[nH]n2)c1 | 0.2 | 1.672 | 
51 | COc1cc(C#N)cc(C(=O)Nc2nn[nH]n2)c1O | 2 | 2.716 | 
52 | CC(=O)c1cc(C(C)(C)C)cc(C(=O)Nc2nn[nH]n2)c1O | 0.4 | 2.084 | 
53 | CCC(=O)c1cc(C#N)cc(NC(=O)c2nn[nH]n2)c1O | 5 | 3.156 | 
54 | O=C(Nc1nn[nH]n1)c1cc(O)ccc1O | 0.1 |  | Log MrI [1]: 1.34

Row | Compound | Relative activity [2] | Log [MrI] [3] | further results
55 | CCCC(=O)c1cc(C)cc(NC(=O)c2nn[nH]n2)c1O | 4 | 3.063 | 
56 | CCC(=O)c1cc(CC)cc(C(=O)Nc2nn[nH]n2)c1O | 0.75 | 2.34 | 
57 | CCc1cc(C(=O)Nc2nn[nH]n2)c(O)c(/C(C)=N/O)c1 | 10 | 3.462 | 
58 | CSc1ccc(O)c(C(=O)Nc2nn[nH]n2)c1 | 0.2 | 1.701 | 
59 | Cc1ccc(O)c(C(=O)Nc2nn[nH]n2)c1 | 0.1 | 1.34 | 
60 | CC(=O)c1cc(C)cc(C(=O)Nc2nn[nH]n2)c1O | 1 | 2.417 | 
61 | CC(=O)c1cc(C#N)cc(NC(=O)c2nn[nH]n2)c1O | 10 | 3.435 | 
62 | COc1cc(C(C)=O)c(O)c(C(=O)Nc2nn[nH]n2)c1 | 2 | 2.743 | 
63 | CCCc1cc(C(C)=O)c(O)c(C(=O)Nc2nn[nH]n2)c1 | 2 | 2.762 | 
64 | CC(=O)Nc1ccc(O)c(C(=O)Nc2nn[nH]n2)c1 | 0.01 | 0.418 | 
65 | CC(=O)Nc1cc(C(C)=O)c(O)c(C(=O)Nc2nn[nH]n2)c1 | 0.2 | 1.784 | 
66 | CC(=O)c1cc(S(N)(=O)=O)cc(C(=O)Nc2nn[nH]n2)c1O | 0.2 | 1.814 | 
67 | CCC(=O)c1cc(C)cc(C(=O)Nc2nn[nH]n2)c1O | 2 | 2.741 | 
68 | CCc1cc(NC(=O)c2nn[nH]n2)c(O)c(OC)c1 | 10 | 3.42 | 
69 | COc1cc(NC(=O)c2nn[nH]n2)c(O)c(C(C)=O)c1 | 10 | 3.443 | 
70 | CN(C)S(=O)(=O)c1ccc(O)c(NC(=O)c2nn[nH]n2)c1 | 0.25 | 1.892 | 
71 | CC(=O)c1cc(C)cc(NC(=O)c2nn[nH]n2)c1O | 10 | 3.417 | 
72 | CC(=O)Nc1cc(NC(=O)c2nn[nH]n2)c(O)c(C(C)=O)c1 | 0.5 |  | Log MrI [1]: 2.19
73 | CN(C)S(=O)(=O)c1ccc(O)c(C(=O)Nc2nn[nH]n2)c1 | 0.05 | 1.193 | 
74 | CC(=O)c1cc(NC(=O)c2nn[nH]n2)c(O)c(C(C)=O)c1 | 0.5 | 2.16 | 
75 | COc1cc(NC(C)=O)cc(C(=O)Nc2nn[nH]n2)c1O | 0.02 | 0.766 | 
76 | CC(=O)c1cc(F)cc(NC(=O)c2nnn[nH]2)c1O [EFLUMAST] | 20 | 3.724 | ED50 [5]: 0.16 mg/kg; ED50 [6]: 0.004 mg/kg
77 | O=C(Nc1nn[nH]n1)c1cc(F)ccc1O | 0.1 | 1.348 | 
78 | CCc1cc(C(=O)Nc2nn[nH]n2)c(O)c(/C(C)=N/OC)c1 | 3.5 | 3.025 | 
79 | C/C(=N\O)c1cc(C)cc(NC(=O)c2nn[nH]n2)c1O | 35 | 3.985 | 

From ChEMBL document CHEMBL1123158, “Synthesis and quantitative structure-activity relationships of antiallergic 2-hydroxy-N-1H-tetrazol-5-ylbenzamides and N-(2-hydroxyphenyl)-1H-tetrazole-5-carboxamides” (J Med Chem, 1986)
